Source: ChEMBL document CHEMBL1806370, “Development of novel naphthalimide derivatives and their evaluation as potential melanoma therapeutics” (Eur J Med Chem, 2011)

Experiments:
[1] = test system: UACC-903; experiment: Cytotoxicity against human UACC-903 cells assessed as decrease in cell viability after 72 hrs by MTS assay; format: functional, cell-based
Procedure, shortened: (§1)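 Cells in DMEM with 10% FBS at 37 °C and 5% CO2 were plated at 5×10^3 per well and grown 24 h. They were then exposed 24 or 72 h to 0.5, 1, 5, 10, 25 and 50 µM, with final DMSO 0.5% and DMSO controls. MTS/PMS was added for 4 h at 37 °C. A492 was read with the medium blank subtracted and expressed as % of control. IC50 was taken from three independent experiments (mean ± S.E.).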

[2] = test system: Mus musculus; experiment: Systemic toxicity in Swiss Webster mouse assessed as reduction in body weight at 10 mg/kg, ip administered daily for 28 days; design: scale not given: the % may be the effect or the level left; conditions: in vivo, 672 h
[3] = test system: A375-S2; experiment: Cytotoxicity against human A375-S2 cells assessed as decrease in cell viability after 24 hrs by MTS assay; format: functional, cell-based; procedure, shortened: as §1
[4] = Cytotoxicity against human A375-S2 cells after 24 hrs by MTS assay; format: functional, cell-based; conditions: A375-S2, 24 h; procedure, shortened: as §1
[5] = test system: Mus musculus; experiment: Systemic toxicity in Swiss Webster mouse assessed as weight loss at 10 mg/kg, ip administered every day for 28 days; format: organism-based; design: dose 10 mg/kg, route intraperitoneal; conditions: in vivo, 672 h
Procedure, shortened: (§2)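 Swiss Webster mice, n = 4 per group, dosed i.p. once daily for 28 days at 5, 7.5, 10 or 15 mg/kg body weight. Body weight recorded twice per week; deaths noted over the dosing period.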

[6] = test system: Mus musculus; experiment: Systemic toxicity in Swiss Webster mouse assessed as mortality at 10 mg/kg, ip administered every day for 28 days; format: organism-based; design: dose 10 mg/kg, route intraperitoneal; conditions: in vivo, 672 h; procedure, shortened: as §2
[7] = test system: UACC-903; experiment: Induction of apoptosis in human UACC-903 cells assessed as non-viable cells at 1 uM after 24 hrs using annexin-V-PE/7-AAD double staining by flow cytometry; format: functional
Procedure, shortened: (§3)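 UACC 903 cells were exposed 24 h at 37 °C to 1, 5 or 25 µM, with DMSO as control. Cells were harvested, washed twice in cold PBS and resuspended at 1×10^6 cells/mL in binding buffer. They were stained with 7-AAD plus PE Annexin V for 20 min at room temperature in the dark and run by flow cytometry within 1 h. Gating: double-negative live, 7-AAD+ dead, Annexin V+/7-AAD− early apoptotic. Three separate experiments.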

[8] = test system: UACC-903; experiment: Induction of apoptosis in human UACC-903 cells assessed as viable cells at 1 uM after 24 hrs using annexin-V-PE/7-AAD double staining by flow cytometry; format: functional; conditions: UACC-903, 24 h, read-out: Activity; procedure, shortened: as §3
[9] = test system: 1205Lu; experiment: Cytotoxicity against human 1205 Lu cells assessed as decrease in cell viability after 72 hrs by MTS assay; format: functional, cell-based; procedure, shortened: as §1
[10] = test system: UACC-903; experiment: Induction of apoptosis in human UACC-903 cells assessed as late apoptotic cells at 5 uM after 24 hrs using annexin-V-PE/7-AAD double staining by flow cytometry; format: functional; procedure, shortened: as §3
[11] = Cytotoxicity against human SK-MEL-37 cells after 24 hrs by MTS assay; format: functional, cell-based; procedure, shortened: as §1
[12] = Cytotoxicity against human 1205 Lu cells after 72 hrs by MTS assay; format: functional, cell-based; procedure, shortened: as §1
[13] = test system: SK-MEL-37 (Homo sapiens); experiment: Cytotoxicity against human SK-MEL-37 cells assessed as decrease in cell viability after 24 hrs by MTS assay
[14] = test system: UACC-903; experiment: Induction of apoptosis in human UACC-903 cells assessed as viable cells at 5 uM after 24 hrs using annexin-V-PE/7-AAD double staining by flow cytometry; format: functional; conditions: UACC-903, 24 h, read-out: Activity; procedure, shortened: as §3
[15] = test system: UACC-903; experiment: Induction of apoptosis in human UACC-903 cells assessed as increase in apoptotic cells after 24 hrs using annexin-V-PE/7-AAD double staining by flow cytometry; format: functional, cell-based; procedure, shortened: as §3
[16] = test system: UACC-903; experiment: Cytotoxicity against human UACC-903 cells after 24 hrs by MTS assay; format: functional, cell-based; conditions: UACC-903, 24 h; procedure, shortened: as §1
[17] = Cytotoxicity against human SK-MEL-37 cells after 72 hrs by MTS assay; format: functional, cell-based; procedure, shortened: as §1
[18] = test system: SK-MEL-37 (Homo sapiens); experiment: Cytotoxicity against human SK-MEL-37 cells assessed as decrease in cell viability after 72 hrs by MTS assay
[19] = test system: UACC-903; experiment: Induction of apoptosis in human UACC-903 cells assessed as early apoptotic cells at 25 uM after 24 hrs using annexin-V-PE/7-AAD double staining by flow cytometry; format: functional; procedure, shortened: as §3
[20] = test system: Mus musculus; experiment: Systemic toxicity in Swiss Webster mouse assessed as mortality at 15 mg/kg, ip administered every day for 28 days; format: organism-based; design: dose 15 mg/kg, route intraperitoneal; conditions: in vivo, 672 h; procedure, shortened: as §2
[21] = test system: Mus musculus; experiment: Systemic toxicity in athymic Harlan Sprague-Dawley nude mouse xenografted with human UACC-903 cells assessed as mortality at 10 mg/kg, ip administered daily for 28 days; format: organism-based; design: dose 10 mg/kg, route intraperitoneal; conditions: in vivo, 672 h
[22] = test system: UACC-903; experiment: Induction of apoptosis in human UACC-903 cells assessed as non-viable cells at 5 uM after 24 hrs using annexin-V-PE/7-AAD double staining by flow cytometry; format: functional; procedure, shortened: as §3
[23] = test system: A375-S2; experiment: Cytotoxicity against human A375-S2 cells assessed as decrease in cell viability after 72 hrs by MTS assay; format: functional, cell-based; procedure, shortened: as §1
[24] = Cytotoxicity against human A375-S2 cells after 72 hrs by MTS assay; format: functional, cell-based; conditions: A375-S2, 72 h; procedure, shortened: as §1
[25] = test system: UACC-903; experiment: Antitumor activity against human UACC-903 cells xenografted in athymic Harlan Sprague-Dawley nude mouse assessed as reduction in tumor growth at 9.5 to 10.6 mg/kg, ip administered thrice per week for 24 days measured after 21 days; format: functional; conditions: dose mg/kg 9.5-10.6; route intraperitoneal
Procedure, shortened: (§4)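 Female athymic nude mice, 4–6 weeks old, received 5×10^6 UACC 903 cells s.c. in DMEM/10% FBS above both rib cages. After six days they were randomized at 5 mice/group, 2 tumors/mouse. Dosing was i.p. Mon/Wed/Fri, with one arm dosed daily; controls got DMSO vehicle. Tumor dimensions (calipers, mm³) and body weight were recorded three times weekly.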

[26] = test system: Mus musculus; experiment: Systemic toxicity in athymic Harlan Sprague-Dawley nude mouse xenografted with human UACC-903 cells assessed as reduction in body weight at 9.5 to 10.6 mg/kg, ip administered thrice a week for 24 days; format: organism-based; design: dose 9.5-10.6 mg/kg, route intraperitoneal; conditions: in vivo, 576 h; procedure, shortened: as §4
[27] = test system: 1205Lu; experiment: Cytotoxicity against human 1205 Lu cells assessed as decrease in cell viability after 24 hrs by MTS assay; format: functional, cell-based; procedure, shortened: as §1
[28] = test system: UACC-903; experiment: Induction of apoptosis in human UACC-903 cells assessed as early apoptotic cells at 1 uM after 24 hrs using annexin-V-PE/7-AAD double staining by flow cytometry; format: functional; procedure, shortened: as §3
[29] = test system: UACC-903; experiment: Cytotoxicity against human UACC-903 cells after 72 hrs by MTS assay; format: functional, cell-based; conditions: UACC-903, 72 h; procedure, shortened: as §1
[30] = test system: UACC-903; experiment: Induction of apoptosis in human UACC-903 cells assessed as early apoptotic cells at 5 uM after 24 hrs using annexin-V-PE/7-AAD double staining by flow cytometry; format: functional; procedure, shortened: as §3
[31] = test system: UACC-903; experiment: Induction of apoptosis in human UACC-903 cells assessed as non-viable cells at 25 uM after 24 hrs using annexin-V-PE/7-AAD double staining by flow cytometry; format: functional; procedure, shortened: as §3
[32] = test system: UACC-903; experiment: Induction of apoptosis in human UACC-903 cells assessed as late apoptotic cells at 25 uM after 24 hrs using annexin-V-PE/7-AAD double staining by flow cytometry; format: functional; procedure, shortened: as §3
[33] = test system: UACC-903; experiment: Induction of apoptosis in human UACC-903 cells assessed as late apoptotic cells at 1 uM after 24 hrs using annexin-V-PE/7-AAD double staining by flow cytometry; format: functional; procedure, shortened: as §3
[34] = test system: UACC-903; experiment: Cytotoxicity against human UACC-903 cells assessed as decrease in cell viability after 24 hrs by MTS assay; format: functional, cell-based; procedure, shortened: as §1
[35] = Cytotoxicity against human 1205 Lu cells after 24 hrs by MTS assay; format: functional, cell-based; procedure, shortened: as §1
[36] = test system: UACC-903; experiment: Induction of apoptosis in human UACC-903 cells assessed as viable cells at 25 uM after 24 hrs using annexin-V-PE/7-AAD double staining by flow cytometry; format: functional; conditions: UACC-903, 24 h, read-out: Activity; procedure, shortened: as §3
[37] = test system: Mus musculus; experiment: Systemic toxicity in athymic Harlan Sprague-Dawley nude mouse xenografted with human UACC-903 cells assessed as reduction in body weight at 8.5 to 10 mg/kg, ip administered thrice a week for 24 days; format: organism-based; design: dose 8.5-10 mg/kg, route intraperitoneal; conditions: in vivo, 576 h; procedure, shortened: as §4
[38] = test system: UACC-903; experiment: Antitumor activity against human UACC-903 cells xenografted in athymic Harlan Sprague-Dawley nude mouse assessed as reduction in tumor growth at 8.5 to 10 mg/kg, ip administered daily for 24 days measured after 21 days; format: functional; conditions: dose mg/kg 8.5-10; route intraperitoneal; procedure, shortened: as §4
[39] = test system: UACC-903; experiment: Antitumor activity against human UACC-903 cells xenografted in athymic Harlan Sprague-Dawley nude mouse assessed as reduction in tumor growth at 8.5 to 10 mg/kg, ip administered thrice per week for 24 days measured after 21 days; format: functional; conditions: dose mg/kg 8.5-10; route intraperitoneal; procedure, shortened: as §4

SMILES | Activity [1] | Activity [3] | IC50 [4] | Activity [5] | Activity [6] | Activity [7] | viability at 1 µM [8] | Activity [9] | Activity [10] | IC50 [11] | IC50 [12] | Activity [13] | viability at 5 µM [14] | Activity [15] | IC50 [16] | IC50 [17] | Activity [18] | Activity [19] | Activity [20] | Activity [22] | other results
N=C(N)SCCN1C(=O)c2cccc3cc([N+](=O)[O-])cc(c23)C1=O | Dose-dependent effect | Dose-dependent effect | 18.4 µM | Non-toxic | Non-toxic | 0.56% | 76.9% | Dose-dependent effect | 3.99% | 23.4 µM | 16.4 µM | Dose-dependent effect | 70.4% | Dose-dependent effect | 14.7 µM | 15 µM | Dose-dependent effect | 40.2% | Toxic | 0.43% | Activity [2]: 10%; Activity [21]: Non-toxic; Activity [23]: Dose-dependent effect; IC50 [24]: 9.48 µM; growth inhibition (GI) [25]: 20%; Activity [26]: Non-toxic; Activity [27]: Dose-dependent effect; Activity [28]: 20.1%; IC50 [29]: 6.95 µM; Activity [30]: 25.1%; Activity [31]: 0.32%; Activity [32]: 12.3%; Activity [33]: 2.41%; Activity [34]: Dose-dependent effect; IC50 [35]: 39.5 µM; viability at 25 µM [36]: 47.2%
N=C(N)SCCN1C(=O)c2cccc3cccc(c23)C1=O | Dose-dependent effect | Dose-dependent effect | 6.7 µM | Non-toxic | Non-toxic | 0.71% | 89.1% | Dose-dependent effect | 2.41% | 3.7 µM | 18.7 µM | Dose-dependent effect | 79.7% | Dose-dependent effect | 9.87 µM | 2.15 µM | Dose-dependent effect | 47.6% | Toxic | 0.42% | Activity [23]: Dose-dependent effect; IC50 [24]: 3.78 µM; growth inhibition (GI) [25]: 20%; Activity [26]: Non-toxic; Activity [27]: Dose-dependent effect; Activity [28]: 9.11%; IC50 [29]: 6.85 µM; Activity [30]: 17.5%; Activity [31]: 0.43%; Activity [32]: 9.64%; Activity [33]: 1.04%; Activity [34]: Dose-dependent effect; IC50 [35]: 22.4 µM; viability at 25 µM [36]: 42.4%
O=C1c2cccc3cccc(c23)C(=O)N1CCN=C=S | Dose-dependent effect | Dose-dependent effect | 7.93 µM | Non-toxic | Non-toxic | 6.41% | 76.3% | Dose-dependent effect | 7.96% | 5.93 µM | 6.04 µM | Dose-dependent effect | 69.3% | Dose-dependent effect | 11.3 µM | 2.2 µM | Dose-dependent effect | 22.1% | Toxic | 3.41% | Activity [37]: Non-toxic; growth inhibition (GI) [38]: 50%; Activity [23]: Dose-dependent effect; IC50 [24]: 5.05 µM; growth inhibition (GI) [39]: 30%; Activity [27]: Dose-dependent effect; Activity [28]: 12.4%; IC50 [29]: 8.04 µM; Activity [30]: 19.4%; Activity [31]: 5.59%; Activity [32]: 7.98%; Activity [33]: 4.96%; Activity [34]: Dose-dependent effect; IC50 [35]: 9.41 µM; viability at 25 µM [36]: 64.3%
